Key:
A549 = test: Cytotoxicity against human A549 cells after 72 hrs by SRB assay; type: functional, cell-based; conditions: A549, 72 h
Summary of the method: (§1)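 Adherent cells grown at 37 °C and 5% CO2. Seeded at 1×10^4/well 24 h before dosing, then 72 h at 10–0.01 µg/mL final. Fixed with cold 50% TCA, stained with 0.4% SRB, dye extracted in 10 mM Tris, read at 540 nm.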

HCT-116 = test: Cytotoxicity against human HCT116 cells after 72 hrs by SRB assay; type: functional, cell-based; conditions: HCT-116, 72 h; summary of the method: as §1
PC-3 = test: Cytotoxicity against human PC3 cells after 72 hrs by SRB assay; type: functional; conditions: PC-3, 72 h
[1] = Cytotoxicity against human BSY1 cells after 72 hrs by SRB assay; type: functional; conditions: BSY-1, 72 h
HT-29 = test: Cytotoxicity against human HT-29 cells after 72 hrs by SRB assay; type: functional; conditions: HT-29, 72 h
MCF7 = test: Cytotoxicity against human MCF7 cells after 72 hrs by SRB assay; type: functional; conditions: MCF7, 72 h
ACHN = test: Cytotoxicity against human ACHN cells after 72 hrs by SRB assay; type: functional
St-4 = test: Cytotoxicity against human St-4 cells after 72 hrs by SRB assay; type: functional; conditions: St-4, 72 h
MV4-11 = test: Antiproliferative activity against human MV4-11 cells after 72 hrs by MTT assay; type: functional, cell-based; conditions: MV4-11, 72 h
MDA-MB-231 = test: Cytotoxicity against human MDA-MB-231 cells after 72 hrs by SRB assay; type: functional; conditions: MDA-MB-231, 72 h
HCC 2998 = test: Cytotoxicity against human HCC2998 cells after 72 hrs by SRB assay; type: functional; conditions: HCC 2998, 72 h
NCI-H226 = test: Cytotoxicity against human NCI-H226 cells after 72 hrs by SRB assay; type: functional; conditions: NCI-H226, 72 h
[2] = Cytotoxicity against human HBC4 cells after 72 hrs by SRB assay; type: functional; conditions: HBC4, 72 h
SF-295 = test: Cytotoxicity against human SF295 cells after 72 hrs by SRB assay; type: functional; conditions: SF-295, 72 h
[3] = Cytotoxicity against human HBC5 cells after 72 hrs by SRB assay; type: functional; conditions: HBC5, 72 h
SNB-78 = test: Cytotoxicity against human SNB78 cells after 72 hrs by SRB assay; type: functional; conditions: SNB-78, 72 h
MKN-74 = test: Cytotoxicity against human MKN74 cells after 72 hrs by SRB assay; type: functional; conditions: MKN-74, 72 h
MKN-45 = test: Cytotoxicity against human MKN45 cells after 72 hrs by SRB assay; type: functional; conditions: MKN-45, 72 h
DU-145 = test: Cytotoxicity against human DU145 cells after 72 hrs by SRB assay; type: functional; conditions: DU-145, 72 h
DMS-273 = test: Cytotoxicity against human DMS273 cells after 72 hrs by SRB assay; type: functional; conditions: DMS-273, 72 h
SF-268 = test: Cytotoxicity against human SF268 cells after 72 hrs by SRB assay; type: functional; conditions: SF-268, 72 h
OVCAR-4 = test: Cytotoxicity against human OVCAR4 cells after 72 hrs by SRB assay; type: functional; conditions: OVCAR-4, 72 h
NCI-H460 = test: Cytotoxicity against human NCI-H460 cells after 72 hrs by SRB assay; type: functional; conditions: NCI-H460, 72 h
MKN-28 = test: Cytotoxicity against human MKN28 cells after 72 hrs by SRB assay; type: functional; conditions: MKN-28, 72 h
MKN-7 = test: Cytotoxicity against human MKN7 cells after 72 hrs by SRB assay; type: functional; conditions: MKN-7, 72 h
NCI-H23 = test: Cytotoxicity against human NCI-H23 cells after 72 hrs by SRB assay; type: functional; conditions: NCI-H23, 72 h
OVCAR-8 = test: Cytotoxicity against human OVCAR8 cells after 72 hrs by SRB assay; type: functional; conditions: OVCAR-8, 72 h
HCT-15 = test: Cytotoxicity against human HCT15 cells after 72 hrs by SRB assay; type: functional; conditions: HCT-15, 72 h
[4] = read-out: LC50 (the source's name)

COc1ccc(C2O[C@]34CC(c5cccc(OC)c5)OC(=O)C3=C[C@@]2(C)OO4)cc1 (some centres not stated)
TGI (A549): 37 µM | GI50 (A549; read-out: GI50): 18 µM | CC50 (A549; [4]): 72 µM | TGI (HCT-116): 13 µM | GI50 (HCT-116; read-out: GI50): 3.4 µM | CC50 (HCT-116; [4]): 70 µM | TGI (PC-3): 27 µM | GI50 (PC-3; read-out: GI50): 13 µM | CC50 (PC-3; [4]): 56 µM | TGI [1]: 17 µM | GI50 ([1]; read-out: GI50): 5 µM | CC50 [1, 4]: 46 µM | TGI (HT-29): 27 µM | GI50 (HT-29; read-out: GI50): 5.2 µM | CC50 (HT-29; [4]): 100 µM | TGI (MCF7): 29 µM | GI50 (MCF7; read-out: GI50): 10 µM | CC50 (MCF7; [4]): 87 µM | TGI (ACHN): 29 µM | GI50 (ACHN; read-out: GI50): 15 µM | CC50 (ACHN; [4]): 56 µM | TGI (St-4): 45 µM | GI50 (St-4; read-out: GI50): 18 µM | CC50 (St-4; [4]): 100 µM | IC50 (MV4-11): 4.68 µM | TGI (MDA-MB-231): 18 µM | GI50 (MDA-MB-231; read-out: GI50): 5.4 µM | CC50 (MDA-MB-231; [4]): 51 µM | TGI (HCC 2998): 22 µM | GI50 (HCC 2998; read-out: GI50): 6.3 µM | CC50 (HCC 2998; [4]): 62 µM | TGI (NCI-H226): 40 µM | GI50 (NCI-H226; read-out: GI50): 18 µM | CC50 (NCI-H226; [4]): 92 µM | TGI [2]: 13 µM | GI50 ([2]; read-out: GI50): 3.7 µM | CC50 [2, 4]: 38 µM | TGI (SF-295): 33 µM | GI50 (SF-295; read-out: GI50): 18 µM | CC50 (SF-295; [4]): 60 µM | TGI [3]: 4.1 µM | GI50 ([3]; read-out: GI50): 1.9 µM | CC50 [3, 4]: 8.8 µM | TGI (SNB-78): 34 µM | GI50 (SNB-78; read-out: GI50): 13 µM | CC50 (SNB-78; [4]): 90 µM | TGI (MKN-74): 37 µM | GI50 (MKN-74; read-out: GI50): 14 µM | CC50 (MKN-74; [4]): 96 µM | TGI (MKN-45): 30 µM | GI50 (MKN-45; read-out: GI50): 16 µM | CC50 (MKN-45; [4]): 57 µM | TGI (DU-145): 31 µM | GI50 (DU-145; read-out: GI50): 16 µM | CC50 (DU-145; [4]): 57 µM | TGI (DMS-273): 27 µM | GI50 (DMS-273; read-out: GI50): 10 µM | CC50 (DMS-273; [4]): 74 µM | TGI (SF-268): 36 µM | GI50 (SF-268; read-out: GI50): 14 µM | CC50 (SF-268; [4]): 92 µM | TGI (OVCAR-4): 11 µM | GI50 (OVCAR-4; read-out: GI50): 1.5 µM | CC50 (OVCAR-4; [4]): 42 µM | TGI (NCI-H460): 41 µM | GI50 (NCI-H460; read-out: GI50): 20 µM | CC50 (NCI-H460; [4]): 82 µM | TGI (MKN-28): 36 µM | GI50 (MKN-28; read-out: GI50): 11 µM | CC50 (MKN-28; [4]): 100 µM | TGI (MKN-7): 14 µM | GI50 (MKN-7; read-out: GI50): 3.4 µM | CC50 (MKN-7; [4]): 90 µM | TGI (NCI-H23): 36 µM | GI50 (NCI-H23; read-out: GI50): 17 µM | CC50 (NCI-H23; [4]): 79 µM | TGI (OVCAR-8): 38 µM | GI50 (OVCAR-8; read-out: GI50): 9.4 µM | CC50 (OVCAR-8; [4]): 100 µM | TGI (HCT-15): 17 µM | GI50 (HCT-15; read-out: GI50): 3.7 µM | CC50 (HCT-15; [4]): 100 µM

— ChEMBL document CHEMBL2434891, “Design, synthesis, and in vitro cancer cell growth inhibition evaluation and antimalarial testing of trioxanes installed in cyclic 2-enoate substructures” (Eur J Med Chem, 2013)
